“And” between values parts separate entries of the source, which are not always exact repeats. Equal values may be shown once.
Key:
[1] = Treatment-emergent adverse events; format: in vivo, Japanese patients
[2] = tested on: relapsed or refractory diffuse large B‐cell lymphoma; assay: Investigator-assessed response; format: in vivo, Japanese patients
In short: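 Investigator-assessed response by Lugano criteria in the full analysis set (all treated patients). Patients received 10 or 20 mg QD orally for 8 weeks, then the same dose QW. CT, FDG-PET or PET-CT was chosen by subtype, using the same technique as at screening. Scans ran every 8 weeks through week 24, every 12 weeks through week 96, then every 24 weeks until progression.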

[3] = Any TEAE, QD dosing period (n = 17)
[4] = Any TEAE, QW dosing period (n = 12)
[5] = Grade ≥3 TEAE, QD dosing period (n = 17)
[6] = Grade ≥3 TEAE, QW dosing period (n = 12)

CCOc1c([C@H](C)n2nc(C)c3c(N)ncnc32)cc(Cl)c(F)c1[C@@H]1CNC(=O)C1 [parsaclisib]
Serious TEAE of pyrexia ([1]; 2 patients): 11.8%
rash (AESI), severity ([1]; 3 patients): 2 patients with grade 1 and 1 patient with grade 2
nausea (TEAE) ([1]; 4 of 17 patients, total): 23.5%
pyrexia (TEAE) ([1]; 4 of 17 patients, total): 23.5%
Serious TEAEs ([1]; 5 patients): 29.4%
TEAEs leading to dose reduction ([1]; 5 patients): 29.4%
decreased neutrophil count leading to dose interruption ([1]; 5 patients): 29.4%
constipation (TEAE) ([1]; 6 of 17 patients, total): 35.3%
Adverse events of special interest ([1]; 7 patients): 41.2%
TEAEs of grade 3 or higher ([1]; 11 patients): 64.7%
Constipation [1, 3]: 4 (23.5) n (%)
Cough [1, 3]: 2 (11.8) n (%)
Cystitis [1, 3]: 1 (5.9) n (%)
Diarrhea [1, 3]: 0 (0.0) n (%)
Drug eruption [1, 3]: 3 (17.6) n (%)
Dry eye [1, 3]: 0 (0.0) n (%)
Dry skin [1, 3]: 2 (11.8) n (%)
Fall [1, 3]: 2 (11.8) n (%)
Gastritis [1, 3]: 2 (11.8) n (%)
Headache [1, 3]: 2 (11.8) n (%)
Hyperkalemia [1, 3]: 0 (0.0) n (%)
Hypoalbuminemia [1, 3]: 2 (11.8) n (%)
Insomnia [1, 3]: 0 (0.0) n (%)
Myalgia [1, 3]: 1 (5.9) n (%)
Nasopharyngitis [1, 3]: 0 (0.0) n (%)
Nausea [1, 3]: 2 (11.8) n (%)
Pyrexia [1, 3]: 3 (17.6) n (%)
Rash [1, 3]: 1 (5.9) n (%)
Stomatitis [1, 3]: 2 (11.8) n (%)
Upper respiratory tract infection [1, 3]: 2 (11.8) n (%)
Constipation [1, 4]: 2 (16.7) n (%)
Cough [1, 4]: 0 (0.0) n (%)
Cystitis [1, 4]: 1 (8.3) n (%)
Diarrhea [1, 4]: 3 (25.0) n (%)
Drug eruption [1, 4]: 0 (0.0) n (%)
Dry eye [1, 4]: 2 (16.7) n (%)
Dry skin [1, 4]: 0 (0.0) n (%)
Fall [1, 4]: 0 (0.0) n (%)
Gastritis [1, 4]: 0 (0.0) n (%)
Headache [1, 4]: 1 (8.3) n (%)
Hyperkalemia [1, 4]: 2 (16.7) n (%)
Hypoalbuminemia [1, 4]: 0 (0.0) n (%)
Insomnia [1, 4]: 3 (25.0) n (%)
Myalgia [1, 4]: 1 (8.3) n (%)
Nasopharyngitis [1, 4]: 3 (25.0) n (%)
Nausea [1, 4]: 3 (25.0) n (%)
Pyrexia [1, 4]: 1 (8.3) n (%)
Rash [1, 4]: 2 (16.7) n (%)
Stomatitis [1, 4]: 0 (0.0) n (%)
Upper respiratory tract infection [1, 4]: 0 (0.0) n (%)
Constipation ([1]; Any TEAE, Total (N = 17)): 6 (35.3) n (%)
Cough ([1]; Any TEAE, Total (N = 17)): 2 (11.8) n (%)
Cystitis ([1]; Any TEAE, Total (N = 17)): 2 (11.8) n (%)
Diarrhea ([1]; Any TEAE, Total (N = 17)): 3 (17.6) n (%)
Drug eruption ([1]; Any TEAE, Total (N = 17)): 3 (17.6) n (%)
Dry eye ([1]; Any TEAE, Total (N = 17)): 2 (11.8) n (%)
Dry skin ([1]; Any TEAE, Total (N = 17)): 2 (11.8) n (%)
Fall ([1]; Any TEAE, Total (N = 17)): 2 (11.8) n (%)
Gastritis ([1]; Any TEAE, Total (N = 17)): 2 (11.8) n (%)
Headache ([1]; Any TEAE, Total (N = 17)): 3 (17.6) n (%)
Hyperkalemia ([1]; Any TEAE, Total (N = 17)): 2 (11.8) n (%)
Hypoalbuminemia ([1]; Any TEAE, Total (N = 17)): 2 (11.8) n (%)
Insomnia ([1]; Any TEAE, Total (N = 17)): 3 (17.6) n (%)
Myalgia ([1]; Any TEAE, Total (N = 17)): 2 (11.8) n (%)
Nasopharyngitis ([1]; Any TEAE, Total (N = 17)): 3 (17.6) n (%)
Nausea ([1]; Any TEAE, Total (N = 17)): 4 (23.5) n (%)
Pyrexia ([1]; Any TEAE, Total (N = 17)): 4 (23.5) n (%)
Rash ([1]; Any TEAE, Total (N = 17)): 3 (17.6) n (%)
Stomatitis ([1]; Any TEAE, Total (N = 17)): 2 (11.8) n (%)
Upper respiratory tract infection ([1]; Any TEAE, Total (N = 17)): 2 (11.8) n (%)
Constipation [1, 5]: 0 (0.0) n (%)
Cough [1, 5]: 0 (0.0) n (%)
Cystitis [1, 5]: 0 (0.0) n (%)
Diarrhea [1, 5]: 0 (0.0) n (%)
Drug eruption [1, 5]: 0 (0.0) n (%)
Dry eye [1, 5]: 0 (0.0) n (%)
Dry skin [1, 5]: 0 (0.0) n (%)
Fall [1, 5]: 0 (0.0) n (%)
Gastritis [1, 5]: 0 (0.0) n (%)
Headache [1, 5]: 0 (0.0) n (%)
Hyperkalemia [1, 5]: 0 (0.0) n (%)
Hypoalbuminemia [1, 5]: 1 (5.9) n (%)
Insomnia [1, 5]: 0 (0.0) n (%)
Myalgia [1, 5]: 0 (0.0) n (%)
Nasopharyngitis [1, 5]: 0 (0.0) n (%)
Nausea [1, 5]: 0 (0.0) n (%)
Pyrexia [1, 5]: 0 (0.0) n (%)
Rash [1, 5]: 0 (0.0) n (%)
Stomatitis [1, 5]: 0 (0.0) n (%)
Upper respiratory tract infection [1, 5]: 0 (0.0) n (%)
Constipation [1, 6]: 0 (0.0) n (%)
Cough [1, 6]: 0 (0.0) n (%)
Cystitis [1, 6]: 0 (0.0) n (%)
Diarrhea [1, 6]: 0 (0.0) n (%)
Drug eruption [1, 6]: 0 (0.0) n (%)
Dry eye [1, 6]: 0 (0.0) n (%)
Dry skin [1, 6]: 0 (0.0) n (%)
Fall [1, 6]: 0 (0.0) n (%)
Gastritis [1, 6]: 0 (0.0) n (%)
Headache [1, 6]: 0 (0.0) n (%)
Hyperkalemia [1, 6]: 0 (0.0) n (%)
Hypoalbuminemia [1, 6]: 0 (0.0) n (%)
Insomnia [1, 6]: 0 (0.0) n (%)
Myalgia [1, 6]: 0 (0.0) n (%)
Nasopharyngitis [1, 6]: 0 (0.0) n (%)
Nausea [1, 6]: 0 (0.0) n (%)
Pyrexia [1, 6]: 0 (0.0) n (%)
Rash [1, 6]: 0 (0.0) n (%)
Stomatitis [1, 6]: 0 (0.0) n (%)
Upper respiratory tract infection [1, 6]: 0 (0.0) n (%)
Constipation ([1]; Grade ≥3 TEAE, Total (N = 17)): 0 (0.0) n (%)
Cough ([1]; Grade ≥3 TEAE, Total (N = 17)): 0 (0.0) n (%)
Cystitis ([1]; Grade ≥3 TEAE, Total (N = 17)): 0 (0.0) n (%)
Diarrhea ([1]; Grade ≥3 TEAE, Total (N = 17)): 0 (0.0) n (%)
Drug eruption ([1]; Grade ≥3 TEAE, Total (N = 17)): 0 (0.0) n (%)
Dry eye ([1]; Grade ≥3 TEAE, Total (N = 17)): 0 (0.0) n (%)
Dry skin ([1]; Grade ≥3 TEAE, Total (N = 17)): 0 (0.0) n (%)
Fall ([1]; Grade ≥3 TEAE, Total (N = 17)): 0 (0.0) n (%)
Gastritis ([1]; Grade ≥3 TEAE, Total (N = 17)): 0 (0.0) n (%)
Headache ([1]; Grade ≥3 TEAE, Total (N = 17)): 0 (0.0) n (%)
Hyperkalemia ([1]; Grade ≥3 TEAE, Total (N = 17)): 0 (0.0) n (%)
Hypoalbuminemia ([1]; Grade ≥3 TEAE, Total (N = 17)): 1 (5.9) n (%)
Insomnia ([1]; Grade ≥3 TEAE, Total (N = 17)): 0 (0.0) n (%)
Myalgia ([1]; Grade ≥3 TEAE, Total (N = 17)): 0 (0.0) n (%)
Nasopharyngitis ([1]; Grade ≥3 TEAE, Total (N = 17)): 0 (0.0) n (%)
Nausea ([1]; Grade ≥3 TEAE, Total (N = 17)): 0 (0.0) n (%)
Pyrexia ([1]; Grade ≥3 TEAE, Total (N = 17)): 0 (0.0) n (%)
Rash ([1]; Grade ≥3 TEAE, Total (N = 17)): 0 (0.0) n (%)
Stomatitis ([1]; Grade ≥3 TEAE, Total (N = 17)): 0 (0.0) n (%)
Upper respiratory tract infection ([1]; Grade ≥3 TEAE, Total (N = 17)): 0 (0.0) n (%)
patients with at least one TEAE ([1]; N = 17): all patients
neutropenia leading to dose interruption ([1]; additional 2 patients): 11.8%
serious TEAE of pancreatitis ([1]; dose interruption on both occurrences, responded to corticosteroid): One patient experienced a serious TEAE of pancreatitis (grade 2, study days 78 and 145)
TEAEs leading to dose interruption ([1]; during QD dosing): 7 patients
TEAEs leading to dose reduction ([1]; during QD dosing): 2 patients
TEAEs leading to dose interruption ([1]; during QW dosing): 4 patients
TEAEs leading to dose reduction ([1]; during QW dosing): 3 patients
Varicella zoster infection (AESI) ([1]; grade 2 in severity, led to parsaclisib discontinuation): 1 patient
TEAEs leading to parsaclisib dose reduction (terms) ([1]; human, in vivo, oral): febrile neutropenia (1 patient), drug eruption and neutropenia in a single patient during the QD period, pancreatitis and pancreatitis relapsing in a single patient, and diarrhea (1 patient) and exfoliative dermatitis (1 patient) during the QW period
febrile neutropenia (AESI), occurrence and severity ([1]; human, in vivo, oral): Two patients experienced grade 3
exfoliative dermatitis (AESI), occurrence and severity ([1]; human, in vivo, oral, 64 day): One patient experienced grade 1
Nonhematologic grade 3 or higher TEAEs occurring in 1 patient each ([1]; in vivo): bile duct stenosis (secondary to pancreatitis), hypoalbuminemia, and lymphoma progression (metastases to meninges [lymphomatous meningitis])
Other serious TEAEs experienced by 1 patient each ([1]; in vivo): diarrhea, enteritis infection, febrile neutropenia, metastases to meninges, and pancreatitis
TEAEs with a fatal outcome ([1]; in vivo): no TEAEs with a fatal outcome
diarrhea (AESI), longest time to resolution ([1]; individual patients): 14 days and 18 days and 67 days
diarrhea (AESI), time to first onset ([1]; individual patients): 70 days and 108 days and 305 days
febrile neutropenia (AESI), time to onset ([1]; individual patients): 28 days and 63 days
febrile neutropenia (AESI), time to resolution ([1]; individual patients): 10 days and 2 days
rash (AESI), longest time to resolution ([1]; individual patients): 5 days and 8 days and 23 days
rash (AESI), time to onset of first occurrence ([1]; individual patients): 11 days and 50 days and 312 days
Varicella zoster infection (AESI), onset ([1]; one patient): 33 days
Varicella zoster infection (AESI), resolution ([1]; one patient): 21 days
exfoliative dermatitis (AESI), onset ([1]; one patient): 64 days
exfoliative dermatitis (AESI), resolution ([1]; one patient): 36 days
diarrhea (AESI), severity ([1]; three patients, none led to discontinuation): 1 patient with grade 1 and 2 patients with grade 2
BOR, CMR/CR ([2]; DLBCL (n = 6)): 0 (0.0) n (%)
BOR, NMR/SD ([2]; DLBCL (n = 6)): 1 (16.7) n (%)
BOR, PMD/PD ([2]; DLBCL (n = 6)): 3 (50.0) n (%)
BOR, PMR/PR ([2]; DLBCL (n = 6)): 1 (16.7) n (%)
Objective response ([2]; DLBCL (n = 6)): 1 (16.7) n (%)
BOR, Not assessed ([2]; DLBCL (n = 6), no postbaseline response data available): 1 (16.7) n (%)
ORR ([2]; DLBCL, 1 of 6 patients (partial response)): 16.7%
observed PFS ([2]; one responder with DLBCL): 13.8 months
observed response duration ([2]; one responder with DLBCL): 12.2 months

Source: article PMC9128166 (Cancer Science, 2022)
